A short description of the data set: Toxicity liver stage against HepG2, at 10uM. The format is cell-based. Details: test concentration 10 uM, cell line HepG2-A16-CD81EGFP. To be noted: human, HepG2-A16-CD81EGFP cells; read-out: INHIBITION
The method, boiled down:
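Uninfected HepG2-A16-CD81EGFP cells, 3 × 10^3 per well, 1536-well, plated on prespotted compound at 10 μM final, parasite-free screening media added to match infected plates; puromycin 10 μM positive, DMSO 0.5% negative; run in parallel with 48 h PbLuc assay at 37 °C, 5% CO2; viability by CellTiter-Glo luminescence, normalized to controls.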

In the case of `CN1CCC(Cc2noc(-c3cccc(Oc4ncccn4)c3)n2)CC1`, the cytotoxicity at 10 µM was -5.21%.

As for `Cc1ccc2c(c1)CCC2NCc1c(C)nn(C)c1N1CCOCC1` (configuration not stated), the cytotoxicity at 10 µM is -8.03%.

Consider `CC(=O)N1CCCC1C(=O)NCCOc1c(C)cccc1C` (configuration not stated), for which the cytotoxicity at 10 µM was -24.1%.

In the case of `Cc1ccc(OCCN(C)Cc2nccn2C)c(C)c1`, the cytotoxicity at 10 µM came to 5.51%.

In the case of `Cc1cnn(C2CN(Cc3nc4cc(Cl)ccc4n3C)C2)c1`, the cytotoxicity at 10 µM was -1.16%.

In the case of `COc1ncccc1CNC(=O)c1cccc(C)n1`, the cytotoxicity at 10 µM is -1.58%.

In the case of `COCCN1C[C@H]2CN(Cc3cccc(OC(F)(F)F)c3)CCN2C1=O`, the cytotoxicity at 10 µM worked out at 2.67%.

Take `CO[C@H]1CO[C@@]2(CCCN(S(=O)(=O)c3ccccc3)C2)C1`: the cytotoxicity at 10 µM was -81.9%.

Take `CCOc1cccc2c1OCC(C(=O)NS(=O)(=O)c1ccc(C)s1)=C2`: the cytotoxicity at 10 µM is -9.02%.

For the compound `Cn1nccc1C(=O)N1CCOC(Cc2ccc(Cl)cc2)C1` (configuration not stated), the cytotoxicity at 10 µM was -26%.

As to `CC(=O)N[C@@H]1Cc2ccccc2[C@H]1Nc1nnc(C2CC2)o1`, the cytotoxicity at 10 µM is -47.1%.

For the compound `CCn1cnnc1CNC(=O)N1CCN(C(C)C)CC1`, the cytotoxicity at 10 µM was -18.1%.

In the case of `CC(C)c1nccn1C1CCCN(C(=O)CCNS(C)(=O)=O)C1` (configuration not stated), the cytotoxicity at 10 µM is -3.71%.

As to `Cc1ccc(CNCc2cccc3cccnc23)c(OC2CCOC2)c1` (configuration not stated), the cytotoxicity at 10 µM came out at 1.42%.

As for `CCC(C)N(Cc1ccncc1)Cc1ccccc1Cn1cccn1` (configuration not stated), the cytotoxicity at 10 µM was -44.4%.

For `Cc1cc(C)n(C2=NC(NCCCO)c3c(sc4c3CCCC4)N2)n1` (configuration not stated), the cytotoxicity at 10 µM turned out to be 14%.

Take `CN(Cc1nnc2ccccn12)C(=O)CCC1CCCC1`: the cytotoxicity at 10 µM was -2.94%.

In the case of `O=C(NCc1nc2cc(F)ccc2[nH]1)c1ccc[nH]1`, the cytotoxicity at 10 µM was determined as 11.9%.

For the compound `CC(CNC(=O)c1cn(-c2ccccc2)nn1)Cn1cccn1` (configuration not stated), the cytotoxicity at 10 µM is -41.6%.

Consider `Cc1ccc(CN2CC(C(=O)NC(C)C)C3(CCOCC3)C2)s1` (configuration not stated), for which the cytotoxicity at 10 µM is 1.12%.

For the compound `O=C(CCOc1cccc(F)c1)N1CCCC(n2cccn2)C1` (configuration not stated), the cytotoxicity at 10 µM is -14.7%.

As to `O=C(Cn1cnc2sccc2c1=O)NCCc1nnc2ccccn12`, the cytotoxicity at 10 µM is 3.57%.

Regarding `CC(=O)N1CCC2(CC1)CC(Oc1ccccc1)CO2` (configuration not stated), the cytotoxicity at 10 µM was -8.77%.

In the case of `COCC(=O)N1CCC2(C1)c1ccccc1S(=O)(=O)N2C` (configuration not stated), the cytotoxicity at 10 µM was 3.57%.

`CCCC(=O)Nc1cc(C(=O)NC(C)Cc2ccncc2)ccc1C` (configuration not stated): the cytotoxicity at 10 µM came out at 2.52%.

On to `CCCc1cc(=O)[nH]c2nnc(SCC(=O)NCCc3ccccc3)n12`, for which the cytotoxicity at 10 µM worked out at 14.2%.

As for `COc1cccc(CN2CC(O)CN(C(=O)C3CCC3)CC2=O)c1OC` (configuration not stated), the cytotoxicity at 10 µM was 4.43%.

`Cc1nc2ccnn2c(C)c1CCC(=O)N1CCSCC1`: the cytotoxicity at 10 µM is -4.24%.

`COCC(C)(O)CNC(=O)c1cc(-c2ccc(F)cc2)nn1C` (configuration not stated): the cytotoxicity at 10 µM is -5.1%.

For `N#CC1(C(=O)N2CCN(Cc3cscn3)CC2)CCCCC1`, the cytotoxicity at 10 µM was -3.27%.

Consider `CCc1nc(C)c(C(=O)N2CCNCC2C(=O)NCc2ccncc2)o1` (configuration not stated), for which the cytotoxicity at 10 µM was -3.64%.

Take `COCCNc1ncc(-c2onc(C)c2C)c(-c2ccco2)n1`: the cytotoxicity at 10 µM is 5.92%.

For the compound `NC(=O)CNC(c1ccccc1)c1ccc(OC(F)F)cc1` (configuration not stated), the cytotoxicity at 10 µM amounted to 58.2%.

On to `CCC(=O)N1CCC(c2cncc(Oc3cccnc3)n2)CC1`, for which the cytotoxicity at 10 µM is -4.69%.

On to `c1cnc(N2CCC3(CCCN(CC4CC4)C3)CC2)nc1`, for which the cytotoxicity at 10 µM is -3.24%.

In the case of `O=C(N1CCCC1)N1CCOCC2(C1)CN(c1ccccc1)C(=O)CO2` (configuration not stated), the cytotoxicity at 10 µM worked out at 4.77%.

Regarding `Cc1nc(CN2CCC(N(C)Cc3noc(C(C)C)n3)C2)oc1C` (configuration not stated), the cytotoxicity at 10 µM came to 4.63%.

With `CCCn1c(C)c(CC(=O)N(C)CCOC)c2c1CC(C)(C)CC2=O`, the cytotoxicity at 10 µM is -16.6%.

With `Cc1cc(=O)c2cc(F)ccc2n1CC(=O)O`, the cytotoxicity at 10 µM is 0.753%.

Regarding `O=C(O)C1CN(c2cccc(Cl)c2)CCO1` (configuration not stated), the cytotoxicity at 10 µM is -12.4%.

For the compound `CN1CCOC(C(=O)Nc2ccc3c(c2)nc(C2CC2)n3C)C1` (configuration not stated), the cytotoxicity at 10 µM is -5.5%.

`CC(C)n1cnnc1CNC(=O)CCCOc1ccccc1F`: the cytotoxicity at 10 µM is -4.56%.

`COc1cc(CCC(=O)N2CCC(c3cc4ncc(C)nc4[nH]3)C2)on1` (configuration not stated): the cytotoxicity at 10 µM was 1.92%.

Regarding `Cc1cnn(CCNCc2ccccc2OCc2cccnc2)c1`, the cytotoxicity at 10 µM came out at 3.8%.

For `O=C(CCSc1ccccc1F)NCc1cccnc1`, the cytotoxicity at 10 µM is -4.48%.

On to `c1nc(NCc2cc3n(n2)CCN(C2CCCCC2)C3)c2nc[nH]c2n1`, for which the cytotoxicity at 10 µM came to 24.2%.

For `CC(C(=O)N1CCc2sccc2C1)N1CCCN(C2CC2)CC1` (configuration not stated), the cytotoxicity at 10 µM came out at 3.86%.

`Cc1ccc(C(=O)N2CC[C@@H]3[C@H]2CCC(=O)N3c2ccccc2)o1`: the cytotoxicity at 10 µM was -3.89%.

With `O=C(c1ccco1)N1CCOC2(COCCN(c3ncccn3)C2)C1` (configuration not stated), the cytotoxicity at 10 µM is -102%.

Regarding `CN(C)[C@@H]1CO[C@H](CNC(=O)c2cccs2)[C@H]1O`, the cytotoxicity at 10 µM is -1.37%.

Consider `CCCn1cnnc1CN(C)C(=O)C1CCC(=O)N(C2CCCC2)C1` (configuration not stated), for which the cytotoxicity at 10 µM turned out to be 2.95%.

On to `O=C(c1ncccn1)N1C[C@H]2CCC[C@@]2(COCC2CCOCC2)C1`, for which the cytotoxicity at 10 µM was -1.11%.

With `COc1cccc2cc(CNC(=O)N3CCCC(O)C3)oc12` (configuration not stated), the cytotoxicity at 10 µM is -8.8%.

In the case of `Cc1ccc(CN2CCC3(CCC(=O)N3CC(=O)N(C)C)CC2)s1`, the cytotoxicity at 10 µM is -2.45%.

On to `Cn1ccnc1C1(O)CCN(C(=O)Cc2ccccc2)CC1`, for which the cytotoxicity at 10 µM was 5.09%.

Consider `CN(CCN1CCOCC1)C(=O)CCCc1ccccc1`, for which the cytotoxicity at 10 µM was -8.28%.

As for `CO[C@H]1CN(C)S(=O)(=O)[C@@]12CCN(Cc1ccccc1)C2`, the cytotoxicity at 10 µM amounted to 1.79%.

For `CC(C)c1nc(CN(C)C(=O)c2ccc3c(c2)OCO3)cs1`, the cytotoxicity at 10 µM is -1.1%.

Take `c1cc(-c2n[nH]cc2-c2ccnc(N3CCCC3)n2)ccn1`: the cytotoxicity at 10 µM was -0.779%.

In the case of `CS(=O)(=O)NC[C@H]1OC[C@@H]2CCN(C(=O)c3cccnc3)C[C@@H]21`, the cytotoxicity at 10 µM came out at 5.31%.

For the compound `CC(C)S(=O)(=O)CCN1CCc2c(ncn2C2CC2)C1`, the cytotoxicity at 10 µM is -13.9%.

As to `OCCn1nccc1C1CCN(CCOc2ccc(Cl)cc2)CC1`, the cytotoxicity at 10 µM is -4.68%.

As to `O=C(NCc1ccco1)[C@H]1CC[C@@H]2[C@@H](CCN2C2CCC2)O1`, the cytotoxicity at 10 µM amounted to 6.47%.

On to `O=C(Nc1ccc(-c2cscn2)cc1)C1CCCN(Cc2ccon2)C1` (configuration not stated), for which the cytotoxicity at 10 µM worked out at 0.414%.

`CC(C)C(=O)N1CCC(C)(c2cc(O)[nH]n2)CC1`: the cytotoxicity at 10 µM was -14.5%.

With `Cc1cncc(C(=O)N2CCCC3(CCCN3S(C)(=O)=O)C2)c1` (configuration not stated), the cytotoxicity at 10 µM is -152%.

Consider `Cc1ccc2c(n1)N(CC1CC1)CCN(Cc1cnn(C)c1)C2`, for which the cytotoxicity at 10 µM was -2.91%.

For the compound `CC(C)OCCCNC(=O)CN1C=Nc2ccccc2S1(=O)=O`, the cytotoxicity at 10 µM was -5.44%.

On to `Cc1ccc2c(c1)N(C(=O)C1CCCOC1)CCC2` (configuration not stated), for which the cytotoxicity at 10 µM worked out at 5%.

Regarding `CCc1nc2ccccc2c(=O)n1CC1(O)CCN(C(=O)COC)CC1`, the cytotoxicity at 10 µM is -2.76%.

Regarding `CCC(C)(NCC(=O)NC(=O)NC)c1nccs1` (configuration not stated), the cytotoxicity at 10 µM came to 7.77%.

Turning to `Cc1ccc2c(CC(=O)N3C[C@@H](O)[C@H](N(C)C)C3)coc2c1`, the cytotoxicity at 10 µM is 10.4%.

Regarding `COCCN1CCC(CNC(=O)Nc2ccc(SC(F)(F)F)cc2)C1` (configuration not stated), the cytotoxicity at 10 µM was -11.6%.

Regarding `CCNC(=O)[C@@H]1CCCN1C1(C(=O)NC)CCCCC1`, the cytotoxicity at 10 µM is 5.09%.

Regarding `CN(CC(F)(F)F)C(=O)COc1nc(Cc2ccc(F)cc2)no1`, the cytotoxicity at 10 µM turned out to be 9.36%.

Consider `COCC(=O)N1CCC(c2cc(C(F)(F)F)n3ccnc3n2)CC1`, for which the cytotoxicity at 10 µM was found to be 1.44%.

With `O=C(Cc1cccs1)NC1(C(=O)NCC2CC2)CCCC1`, the cytotoxicity at 10 µM came out at 4.19%.

`Cc1nn(-c2ccccn2)c(C)c1[C@@H]1C=C[C@@H](NC(=O)NC(C)C)C1`: the cytotoxicity at 10 µM amounted to 1.52%.

`Clc1cccc(CNc2cnn(CCN3CCCCC3)c2)c1`: the cytotoxicity at 10 µM is 0.889%.

In the case of `NCC1CN(Cc2cn(CCC(N)=O)c3ccccc23)CCO1` (configuration not stated), the cytotoxicity at 10 µM was found to be 4.01%.

For `CCNc1ncc(C(=O)NCC2OCCc3ccccc32)cn1` (configuration not stated), the cytotoxicity at 10 µM is -53.1%.

`O=C(O)C1(n2ccc(-c3ccco3)n2)CCN(Cc2ccccn2)CC1`: the cytotoxicity at 10 µM is -137%.

For `CCN(Cc1ccc(O)c(C(=O)O)c1)CC1CCOCC1`, the cytotoxicity at 10 µM is -5.24%.

Regarding `COCc1noc(CN2CC(=O)N(C)c3ccccc3C2=O)n1`, the cytotoxicity at 10 µM was -6.3%.

Consider `Cc1ccc(-c2nnc(CN3CCc4nn(C)c(=O)cc4C3)o2)cc1`, for which the cytotoxicity at 10 µM was -23.4%.

With `O=C(C1SCCc2sccc21)N1CCC(O)CC1` (configuration not stated), the cytotoxicity at 10 µM was -7.38%.

For `CN(C)Cc1nnc(C2CCN(C(=O)CCc3cccs3)CC2)n1C`, the cytotoxicity at 10 µM was -15.9%.

As for `O=C(O)c1cncc(Cc2ccc(F)cc2)c1`, the cytotoxicity at 10 µM worked out at 2.39%.

Take `CNC(=O)NC(=O)CCN1CCOC(c2ccc(Br)cc2)C1` (configuration not stated): the cytotoxicity at 10 µM is -2.42%.

For the compound `Fc1ccc(N2CCC3(CC2)CC(OCc2cccnc2)CO3)cc1` (configuration not stated), the cytotoxicity at 10 µM stood at 9.81%.

As to `CC[C@H]1CN(C(=O)c2cccnc2)CC[C@H]1CC(=O)NC1CC1`, the cytotoxicity at 10 µM was found to be 4.18%.

As for `Cc1nc(N(C)C)nc(NCCc2ccccn2)c1C`, the cytotoxicity at 10 µM worked out at 4.59%.

As for `NC(=O)c1ccc(C2CCCN2C(=O)Cn2nc3ccccc3n2)s1` (configuration not stated), the cytotoxicity at 10 µM stood at 9.15%.

As for `CC(C)c1nn(C)c(N2CCOCC2)c1CN[C@H](C)CO`, the cytotoxicity at 10 µM is -7.67%.

In the case of `CCN1CCN(C(=O)c2cc(C(=O)OC)nn2-c2ccccc2)CC1`, the cytotoxicity at 10 µM is -13.4%.

Consider `CC(=O)NCC1CCC2(CCN(c3nccc(C4CCCC4)n3)CC2)O1` (configuration not stated), for which the cytotoxicity at 10 µM was -4.43%.

With `O=C(c1ccncc1)N1CCC2(COc3ncccc3S(=O)(=O)N2)C1` (configuration not stated), the cytotoxicity at 10 µM was found to be 9.62%.

The record behind these values is ChEMBL document CHEMBL4513216, “Probing the Open Global Health Chemical Diversity Library for Multistage-Active Starting Points for Next-Generation Antimalarials” (ACS Infect Dis, 2020).
